Only some compounds are listed: those with a hit (about 3% of all), similar ones and a draw of the others.
Yeast growth inh = yeast BB579 growth reduction in restrictive medium; S. cerevisiae BB579 growth, OD615, 48 h; inhibition, % at 10 µM; 0.51% of 140,000 active;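 active = inhibition above a set limit, 3 SD over the mean compound inhibition, cut at about 44% in these data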
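System: DeaD yeast strain BB579; buffer or medium: CSMM-D dextrose restrictive medium; technique: OD at 615 nm; schedule: 4 h cell preincubation, 48 h compound exposure, 30 °C humidified; doses: single 10 µM dose; controls: amphotericin B 10 µg/mL, positive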
Yeast life ext = yeast lifespan extension; S. cerevisiae growth with nicotinamide, OD615; deaD strain in restrictive glucose medium; AID 775; inhibition of the nicotinamide effect, % at 10 µM; 0.68% of 130,000 active;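 active = inhibition above a set limit, placed 3 SD over the median of all compounds, cut at about 26% in these data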;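 note: 0% = nicotinamide-treated wells and 100% = cells grown without nicotinamide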
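assay system = DeaD-strain S. cerevisiae | buffer or medium = restrictive glucose medium | reagent = 1.5 mM nicotinamide | compound = 10 µM single point, 0.25% DMSO | incubation = 48 h compound exposure at 30 °C, humidified | signal = OD615 measurement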
RAM inhibit = blocks the yeast RAM network | S. cerevisiae dse1pr::URA3 reporter, 5-FOA growth OD615, 2 d; analog-sensitive cbk1-as2 kinase mutant strain | 1.8% of 190,000 active | inhibition, % at 50 µM;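 active = inhibition above a set limit, 3 SD over mean compound inhibition, cut at about 8.4% in these data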;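 note: 0% = DMSO-only wells with no growth and 100% = 10 µM 1-NA-PP1 full growth; inhibition rescues growth on 5-FOA so higher OD means more RAM inhibition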
Ins promoter up = MIN6 insulin promoter up-regulation. MIN6 insulin promoter-GFP reporter, high-content imaging; stronger effect = higher value. z-score at 5 µM. AID 1625. 0.3% of 190,000 active;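 active = z-score above 3 at 5 µM with at least 500 cells counted in the well; inconclusive = wells under 500 cells, flagged as cytotoxic or low count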
Insulin prom inh = TRM-6 insulin promoter activity inhibition. TRM-6 cells, insulin promoter-eGFP reporter, imaging; reporter expression induced with tamoxifen. inhibition, % at 2 µM. 0.9% of 130,000 active;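 active = inhibition above the mean plus 3 SD, with well images judged a real hit on visual review, cut at about 60% in these data, passing the limit was not always enough; inconclusive = inhibition over the cutoff but images rejected on review; inactive = inhibition not above the cutoff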
Active calls of the source: *; ? = inconclusive; / = no result shown.

SMILES	Yeast growth inh	Yeast life ext	RAM inhibit	Ins promoter up	Insulin prom inh
O=C(C[n+]1ccc(/C=N/O)cc1)NC1CCCCC1	/	/	-1	0.51	47
CC1(C)CC(NC(=O)CCC2CCCC2)CC(C)(C)N1	-75	-14	1	-0.25	52
Cc1ccc(C(=O)O/N=C2\CCCc3ccccc32)cc1	-16	-10	3	-0.19	13
O=C1NC(c2ccccc2)C(C(=O)c2cccs2)C(O)(C(F)(F)F)N1 (stereo not given)	-31	-7	-1	1.1	15
COC(=O)c1cc(=O)n(-c2ccc(F)cc2)c(=Nc2ccc(F)cc2)s1	-32	29*	0	-0.71	-55
Cc1ccc(S(=O)(=O)/N=C(\Nc2cc(C)on2)c2ccc(Cl)cc2)cc1	-33	3	4	0.66	50
O=C(Nc1nnc(COc2ccc(Cl)cc2)s1)c1cccs1	-5	-22	2	-0.66	80*
CCN(CC)S(=O)(=O)c1ccc(C(=O)NCc2ccc3c(c2)OCO3)cc1	/	/	1	-0.68	79*
Cc1ccc(OCCN2CCN(CC(O)Cn3c4ccccc4c4ccccc43)CC2)cc1 (stereo not given)	1	-4	0	0.05	/
COc1ccccc1NC(=O)N(Cc1ccc2c(c1)OCO2)Cc1nc2ccccc2c(=O)[nH]1	-58	-9	8	-0.68	-8
N#Cc1ccc(C23CC4CC(CC(C4)C2)C3)[nH]c1=O	-22	6	1	0.96	9
C/C(=N\Nc1ccc([N+](=O)[O-])cc1[N+](=O)[O-])C(C)C(C)C (stereo not given)	/	/	9.6*	-0.66	/
O=c1c(Cl)c(Cl)cnn1Cc1ccc(F)cc1	/	/	1	0.61	/
COc1ccc(C(=O)Nc2cccc(C(=O)NCc3ccco3)c2)cc1	/	/	3	/	67*
C/C(=N\Nc1ccc(F)cc1F)c1ccc(Br)s1	/	/	-1	-0.75	/
Cc1noc(C)c1C(=O)N1CCCC(C(=O)c2cccc(C(F)(F)F)c2)C1 (stereo not given)	/	/	1	-0.17	/
OCc1ccnc2c(O)cccc12	54*	-14	-1	2.4	/
O=C(CN1C(=O)c2ccccc2C1=O)Nc1sc2c(c1C(=O)NCC1CCCO1)CCC2 (stereo not given)	-62	-9	6	0.6	-36
c1ccc(NC2=Nc3cccc4cccc2c34)cc1	/	/	4	-0.56	-12
COc1cc(OC)c(N(C)S(=O)(=O)c2cccc(C(=O)NC3=NCCS3)c2)cc1Cl	/	/	/	-0.54	/
Cc1ccc(O)c(-c2cc(-c3cccc(F)c3)n[nH]2)c1	99*	-13	0	0.14	-48
Cn1nc(C(F)(F)F)c(/C=N/OCc2c(Cl)cccc2Cl)c1Cl	-11	-6	0	/	4
CCc1nc2oc3cc(OC)ccc3c(=O)c2c(=O)n1Cc1ccccc1	-13	3	0	0.65	67*
Cc1cccc2sc(NC(=O)C3CCCN(S(=O)(=O)c4cccc5nonc45)C3)nc12 (stereo not given)	-41	-2	3	6.6*	-9
COc1cc([N+](=O)[O-])cc(/C=N/NC(=O)CSc2nnc(-c3ccccc3)n2C)c1O	/	/	/	-0.54	/
SMILES	Yeast growth inh	Yeast life ext	RAM inhibit	Ins promoter up	Insulin prom inh
COc1ccc(/C=C(\C#N)C(=O)OCC(=O)Nc2c(C)cccc2C(C)C)cc1	-45	-4	3	3.4*	25
COc1ccccc1NC(=O)C1=C(C)NC(SCC(=O)c2ccc(C)cc2)=C(C#N)C1c1ccco1 (stereo not given)	-44	-7	8.8*	3.3*	16
Cc1cc(C)nc(SCC(=O)c2cc3ccccc3oc2=O)n1	-8	26	0	0.28	58
CC1CCCN(c2nc3c(c(=O)n(C)c(=O)n3C)n2CCSc2nc3ccccc3s2)C1 (stereo not given)	-86	-1	0	3.2*	/
CCC(C)N1C(=O)S/C(=C/c2ccc(N3CCOCC3)cc2C)C1=O (stereo not given)	-25	-2	8	0.34	33
C(=C\c1nc(N2CCCCCC2)c2ccccc2n1)/c1ccccc1	74*	-7	-1	?	/
O=C(NCc1ccccc1)N1CCC(n2cnc3cc(F)ccc32)CC1	-33	-11	2	0.83	78*
O=C(COC(=O)c1cccc(S(=O)(=O)N2CCc3ccccc32)c1)Nc1ccc(Cl)cn1	-32	-1	4	-0.31	/
COc1ccc(OCc2nnc(SCC(N)=O)n2-c2ccccc2OC)cc1	0	-8	0	0.6	-160
Cc1ccc(N(CCC(=O)NC(C)(C)C)S(=O)(=O)c2ccc(C)cc2)cc1	/	/	1	-0.19	-40
O=C(CN(CC1CCCO1)C(=O)c1nsc(Cl)c1Cl)NC1CCCC1 (stereo not given)	/	/	4	-0.18	-86
CCOC(=O)c1c(-c2ccc(C)o2)csc1NC(=S)NC(=O)c1ccc(F)cc1	-24	2	11*	/	-64
CCN(CC)c1ccc2cc(C(C)=O)c(=O)oc2c1	10	-19	-1	0.96	18
CC(C)c1ccc(C(CC(=O)c2ccc(Cl)cc2)C(=O)O)cc1 (stereo not given)	-36	15	2	/	-34
CC(C)Oc1ccc(C(=O)Nc2ccc(Cl)c(S(=O)(=O)Nc3ccc(Cl)cc3)c2)cc1	-46	5	6	-0.33	7
O=C(OCn1ncc(Cl)c(Cl)c1=O)c1ccc(F)cc1	45*	7	3	/	-243
C=CCN1C2CCCC1CC(NC(=O)Nc1cc(C)cc(C)c1)C2 (stereo not given)	/	/	2	0.06	/
CCCCNc1nc2ccccc2[nH]1	-38	-8	0	-0.08	100*
Cc1noc(C)c1S(=O)(=O)N1CCC(C(=O)N2CCN(C3CCCC3)CC2)CC1	-12	1	1	3*	/
Cc1cc(F)ccc1S(=O)(=O)Nc1ccccc1C(=O)NCc1cccnc1	/	/	2	/	/
CCOC(=O)/C(=N\Nc1ccccc1)c1csc(Nc2ccc(C)cc2)n1	-1	-2	10*	/	73
CC(=O)N1N=C(c2cccs2)CC1c1ccc(C)o1 (stereo not given)	/	/	-2	-0.79	82*
Cc1ccc(C(C(=O)NCc2ccccc2)N(Cc2cccs2)C(=O)c2ccc3c(c2)OCCO3)cc1 (stereo not given)	-23	3	5	-1.2	12
COc1ccc(S(=O)(=O)NC(CC(=O)NCCc2ccc(OC)c(OC)c2)C(C)C)cc1 (stereo not given)	/	/	1	0.33	/
O=C(CCCOc1ccc(Cl)cc1Cl)N/N=C/c1ccco1	/	/	4	0.1	79*
SMILES	Yeast growth inh	Yeast life ext	RAM inhibit	Ins promoter up	Insulin prom inh
COc1ccc(C(CC(=O)NCc2ccccc2)Sc2n[nH]c(-c3ccc(Cl)cc3)n2)cc1 (stereo not given)	-32	7	8.7*	0.2	-15
CC(=O)c1c(COC(=O)c2cccc(C)c2)nc2ccccc2[n+]1[O-]	/	/	/	-0.09	/
COc1ccc(/C=N/n2c(N)nc3ccccc32)cc1OC	6	-6	2	-0.25	75*
CC(C)c1ccc(N2CC(C)(C)C2=O)cc1	/	/	-1	-0.2	54
CNc1nc(N)nc(-c2cc(Cl)ccc2OC)n1	/	/	-1	/	-22
COc1cccc(OCCn2cccc2/C=C2/C(=N)N3OC(C)=CC3=NC2=O)c1	/	/	11*	/	/
